Sampled rows, rich in hits. Any-hit rate of the full collection: about 6.8%.
ALR inh = inhibitors of human sulfhydryl oxidase ALR; P55789; purified ALR, DTT oxidation, H2O2 HRP-luminol luminescence; inhibition, % (test concentration not listed); 290,000 compounds, 3.8% hits; AID 485317;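 active = mean replicate inhibition above about 79%, with every replicate also reaching it, limit read from the data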
Target sequence (P55789 whole entry, looked up): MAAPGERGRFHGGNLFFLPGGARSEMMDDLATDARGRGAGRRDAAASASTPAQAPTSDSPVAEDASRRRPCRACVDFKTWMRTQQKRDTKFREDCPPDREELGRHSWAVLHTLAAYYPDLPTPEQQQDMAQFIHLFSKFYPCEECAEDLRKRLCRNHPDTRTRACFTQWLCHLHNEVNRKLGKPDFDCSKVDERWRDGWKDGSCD
PHOSPHO1 inh = PHOSPHO1 (human) inhibition; 290,000 compounds, 1.1% hits; recombinant PHOSPHO1, absorbance phosphatase assay; AID 1565; inhibition, % at 13.3 µM; in the data active = inhibition above about 60%
Target sequence (Q8TCT1 whole entry, looked up): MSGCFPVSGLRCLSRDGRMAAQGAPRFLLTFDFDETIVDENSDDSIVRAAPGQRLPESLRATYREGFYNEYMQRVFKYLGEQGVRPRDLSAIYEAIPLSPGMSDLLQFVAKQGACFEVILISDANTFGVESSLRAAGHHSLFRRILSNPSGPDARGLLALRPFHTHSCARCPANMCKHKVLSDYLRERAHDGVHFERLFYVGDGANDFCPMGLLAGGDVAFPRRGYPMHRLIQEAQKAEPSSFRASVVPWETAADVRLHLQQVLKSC
AI-2 QS mod = modulators of Vibrio harveyi AI-2 quorum sensing system; Vibrio harveyi JMH597 AI-2 luminescence/OD600 ratio, 9 h; stronger effect = lower value; strain lacks LuxN and CqsS sensors; 0 = neutral-control median; 300,000 compounds, 0.4% hits; activity change, % at 7.5 µM; AID 2094; in the data active = activity change below about -75%, passing the limit was not always enough;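 also: luminescence divided by OD600 gain over 9 h not by final OD600 alone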
HCV core dimer = blocks dimerization of HCV core protein. TR-FRET GST/Flag-core106 dimerization, 1536-well. inhibition, % at 5 µM. 300,000 compounds, 0.33% hits;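 active = inhibition above the mean of all tested compounds plus 3 SD, set per screening campaign, cut at about 45% in these data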
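Test system: GST/Flag-tagged HCV core106 proteins; Medium: KF-containing HEPES buffer, pH 7.45, DTT, CHAPS, BSA; Times: compound-protein-antibody incubation 4 h at 22.5 °C; Detection: TR-FRET 671 and 617 nm emission; Benchmarks: wells lacking GST-core106 and wells with excess unlabelled core106.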
HSF1 activator = increases HSF-1 driven luciferase reporter signal; NIH3T3-HGL HSF-1 luciferase reporter, MG132, 8 h; 100% = twice DMSO control signal; activation, % at 9 µM; 300,000 compounds, 1.7% hits; AID 504408;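 active = mean replicate activation of at least 50% with a set share of replicates each reaching 50%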;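 also: 0% = median of the neutral control wells and 100% = twice that signal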
HSF1 inh = HSF1 inhibition; NIH3T3-HGL HSE-luciferase, MG132-induced, luminescence 8 h; stronger effect = lower value; activity change, negative = inhibition, % at 7.5 µM (by protocol); 300,000 compounds, 0.77% hits; AID 2098;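 active = more than half of replicate wells show activity change below -50%, luminescence cut by over half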;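 also: luciferase reports HSF-1 transcriptional activity via heat shock element; 0% = median of DMSO wells and -100% = zero luminescence signal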
The depositor's hits bear a star; / = not tested or not shown.

SMILES	ALR inh	PHOSPHO1 inh	AI-2 QS mod	HCV core dimer	HSF1 activator	HSF1 inh
N#C/C(=C/c1ccc(N2CCCCCC2)o1)c1ccc(F)cc1	17.2	/	24.8	7.2	114.5*	93.2
CN(C)/N=C/c1ccc(/C=N/NC(N)=S)o1	98.9*	-117.7	/	-6.8	1.9	-5.5
S=c1[nH]nc(-c2ccccn2)n1/N=C/c1ccc(Br)s1	96.1*	-14.7	18.7	-3.0	2.6	-1.5
CN(C)c1ccc(/C=N\Nc2nc(-c3ccccc3)cc(=O)[nH]2)cc1	/	2.4	29.2	-34.2	-79.1	-73.0*
CC1(C(=O)NCc2ccccc2)Oc2ccccc2NC1=O (configuration not stated)	3.7	-1.4	25.1	-2.4	-8.9	-0.5
COc1ccc(/C=N/n2c(-c3cc(C)[nH]n3)n[nH]c2=S)cc1OC	/	92.7*	33.7	-1.1	-78.9	-73.6*
CCN1/C(=C/C(C)=O)Sc2ccc(OC)cc21	/	2.3	14.1	-3.9	-13.1	-8.5
CCN(c1ccc(OC)cc1)S(=O)(=O)c1nnc(NC(=O)COc2ccc(F)cc2)s1	-7.5	29.8	-0.3	-0.1	-3.5	2.7
COc1ccc(CCNC(=O)C(=O)NCc2ccccn2)cc1	-6.5	49.6	-79.0*	-0.5	-1.0	-3.5
O=C(O)c1ccc(N/N=C2/CCCc3ccccc32)cc1	97.9*	-0.8	8.2	-4.3	5.8	-0.1
CC1(C)CN=c2s/c(=C\c3ccc(Cl)cc3)c(=O)n2C1	96.9*	26.7	6.4	-4.3	-17.9	-8.9
COc1cccc(C(=O)N2CCN=C2SCc2cccnc2)c1OC	99.8*	-3.3	16.0	-5.0	3.2	1.0
Cc1ccc(Nc2nnc(SCc3cc(=O)n4cc(C)ccc4n3)s2)cc1	98.8*	-4.4	3.6	6.5	16.8	-2.1
O=C(c1cccc(-c2ccc(O)cc2)c1)N1CCOCC1	99.3*	9.1	17.4	0.9	2.9	6.7
CCCCN(C(C)=O)c1c(N)n(CCC)c(=O)n(CC(=O)Nc2cc(Cl)cc(Cl)c2)c1=O	-2.0	-13.4	12.0	-1.8	16.6	12.6
Cn1c(=NC(=O)c2ccc(S(=O)(=O)N3CCCc4ccccc43)cc2)sc2cc(S(C)(=O)=O)ccc21	-23.5	11.0	32.8	-0.4	-6.4	-9.2
O=C(COc1ccccc1F)Nc1nnc(C2CCCC2)s1	1.9	21.8	9.2	1.2	18.8	10.3
Cc1cc(S(=O)(=O)N2CCCC(C)C2)ccc1-n1cnnn1 (configuration not stated)	-6.7	26.5	13.1	6.7	-19.6	0.3
COc1ccc(NC(=O)C2CC(=O)n3cnnc3S2)cc1 (configuration not stated)	2.0	103.8*	41.5	-3.5	4.7	-4.7
Cc1onc(C(=O)NN)c1C(=O)Nc1ncc(C(F)(F)F)cc1Cl	7.6	-16.5	25.4	3.1	-4.2	3.0
Clc1cccc(-c2cc3nc4c(c(NCc5ccco5)n3n2)CCCC4)c1	-1.9	8.9	21.5	1.2	58.1*	22.3
COc1ccccc1CC(=O)Nc1ccon1	15.9	/	19.8	0.8	-0.4	-4.8
CCOc1ccc(S(=O)(=O)N2CCN=C2c2ccccc2)cc1	-3.2	42.6	5.6	5.0	-9.5	-3.6
S=C(c1ccc(-c2ccc(Cl)cc2Cl)o1)N1CCCCC1	7.5	25.3	15.4	4.7	36.3	30.2
COc1cccc(-c2nc(CS(=O)(=O)CC(=O)NC3CCCC3)c(C)o2)c1	98.1*	11.9	11.3	-0.1	-15.6	6.3
SMILES	ALR inh	PHOSPHO1 inh	AI-2 QS mod	HCV core dimer	HSF1 activator	HSF1 inh
COc1cc(CN2CCNC(=O)C2CC(=O)NCCCC2CCCC2)cc(OC)c1 (configuration not stated)	32.9	36.8	9.2	10.8	-3.2	1.8
CC(C)(C)C(=O)Nc1ccc(-c2cc3cc(Cl)ccc3o2)cc1	-3.3	31.6	14.5	4.9	-61.4	-54.1*
CCOC(=O)c1ccc(OS(=O)(=O)c2ccccc2)c(OC)c1	-4.6	25.2	8.5	-0.6	62.8*	24.9
COC(=O)C1C(C(C)C)N(c2ccccc2)OC1(C)O (configuration not stated)	86.0*	-19.7	3.9	-11.1	-7.0	-8.2
C=CCSc1nc(-c2ccc(OC)cc2)c(C#N)c(=O)n1CC=C	/	60.0*	5.4	/	64.9*	19.7
N#Cc1c(NC(=O)/C=C/C(=O)O)sc2c1CCN(Cc1ccccc1)C2	-12.5	10.6	31.8	69.1*	58.7*	16.1
Cn1c(Cc2ccccc2)nnc1SCC(=O)c1ccc(Br)s1	83.4*	20.1	15.1	9.3	-2.7	2.8
CC(=O)CC(=O)Nc1ccc(Nc2ccccc2)cc1	99.3*	4.9	6.2	-18.9	7.0	3.1
O=C(O)c1ccc(N2C(=O)CC(N3C(=O)/C(=C/c4ccc(Cl)cc4)SC3=S)C2=O)cc1 (configuration not stated)	99.5*	28.5	33.1	8.7	11.0	1.2
Cc1cc(C)nc(NCC(O)CNc2ccccc2C)n1 (configuration not stated)	98.4*	15.9	19.7	-5.0	2.1	-7.7
Cn1c(SCC(=O)NCC2CCCO2)ncc(C(=O)Nc2ccc(Cl)cc2)c1=O (configuration not stated)	20.3	/	9.6	0.9	57.5*	29.2
O=C(N/N=C/c1ccccc1C(=O)O)c1ccc(COc2cccc3cccnc23)cc1	-27.7	22.8	33.2	2.5	3.4	-0.1
NC(=O)COC(=O)c1ccccc1OCc1ccccc1Cl	-3.6	-3.4	20.8	-7.3	17.4	5.0
O=C(CN1CCN(Cc2ccccc2Cl)CC1)N/N=C/C=C/c1ccccc1[N+](=O)[O-]	-16.6	-9.0	36.8	-8.2	5.9	-2.8
CC1CCCCC1NC(=O)c1ccc(S(=O)(=O)NNC(=O)c2ccncc2)cc1 (configuration not stated)	98.7*	43.2	8.3	1.6	-14.5	3.0
Brc1c(CSc2nnc(-c3ccco3)o2)nc2ccccn12	96.6*	6.7	14.4	2.1	48.6	17.3
Cc1cc2n(n1)SC(Nc1ccccc1)N2 (configuration not stated)	8.9	-86.4	32.5	-1.4	1.5	-3.9
CN(C)S(=O)(=O)c1ccc(C(=O)Nc2nnc(SCC(=O)NCC3CCCO3)s2)cc1 (configuration not stated)	94.2*	14.7	27.2	5.2	-5.2	-7.9
CCOC(=O)[C@H]1[C@H]2COc3ccc(C)cc3[C@@H]2N2C(=O)c3cc(Br)ccc3NC(=O)[C@@]12C	1.0	/	/	/	/	/
NC(=S)N/N=C/c1ccc(/C=N/NC(N)=S)cc1	-3.1	3.7	27.0	-10.6	-0.1	4.1
COc1ccc(CN2CCNC(=O)C2CC(=O)N2CCCCO2)cc1OC (configuration not stated)	-7.0	10.9	18.3	0.0	-12.4	0.5
Cc1ccc(OCCn2ncc3ccccc3c2=O)c(C)c1	1.2	18.7	19.9	3.2	10.4	-5.3

Source: PubChem BioAssay (several laboratories)
